According to ChEMBL document CHEMBL1212871, “Lipophilic phenolic antioxidants: correlation between antioxidant profile, partition coefficients and redox properties” (Bioorg Med Chem, 2010):

What was measured:
[1] = system: Radical scavenging activity; assay: Antioxidant activity assessed as ratio of IC50 for Trolox to compound for DPPH radical scavenging activity by TEAC assay; type: functional
Procedure, shortened: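 DPPH• (180 µL) received 20 µL ethanolic compound, six concentrations of 1.5 × 10^-5 to 15 × 10^-5 M, prepared in duplicate and assayed in quadruplicate. Absorbance was read every minute for 10 min, then every 5 min for 50 min; ethanol blank = 100% radical. 60-min data were fitted by second-degree polynomial through 100%. TEAC = Trolox IC50 / compound concentration giving 50% bleaching.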

[2] = Redox potential at pH 7.3 by differential pulse and cyclic voltametry; type: physicochemical
Procedure, shortened: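 Glassy carbon working electrode, potentials vs Ag/AgCl. 0.1 mM compound (diluted from 10 mM ethanol stock) in pH 7.3 phosphate supporting electrolyte, made from 0.2 M K2HPO4 and KH2PO4. Differential pulse voltammetry was run at 5 mV s^-1. Cyclic voltammetry was run at 50 mV s^-1, with scan rates of 10–100 mV s^-1 also examined.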

[3] = Antioxidant activity assessed as ratio of IC50 for Trolox to compound for ABTS radical scavenging activity after 5 mins by TEAC assay; type: functional
Procedure, shortened: (§1)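 Six ethanolic compound solutions (1.5 × 10^-5 to 15 × 10^-5 M) were made in duplicate, and 20 µL of each was added to 180 µL ABTS•+ in quadruplicate. Absorbance was read every 5 min over 20 min; ethanol blank = 100% radical. Radical % against concentration at 5 or 20 min was fitted by second-degree polynomial through 100%. TEAC = Trolox IC50 / compound concentration giving 50% bleaching.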

[4] = Antioxidant activity assessed as ratio of IC50 for Trolox to compound for ABTS radical scavenging activity after 20 mins by TEAC assay; type: functional; procedure, shortened: as §1
[5] = Antioxidant activity assessed as inhibition of AAPH-induced lipid peroxidation in liposomes measured as Trolox equivalent antioxidant capacity; type: functional; settings: Liposome
Procedure, shortened: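 Egg phosphatidylcholine LUVs (0.80 mM final) holding a radical-sensitive fluorescent probe were mixed with polyphenol (1.50, 7.50, 15.00 µM final; 1.5% ethanol) and shaken 10 min at 37 °C. Peroxidation was then started with 15.00 mM AAPH. Fluorescence (ex 360/40, em 460/40 nm) was read at 37 °C for 3 h. TEAC = (AUC compound − AUC control)/(AUC Trolox − AUC control). Run in duplicate.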

Row | Redox potential [2] [V] | SMILES | Ratio IC50 [1] | Ratio IC50 [3] | Ratio IC50 [4] | Ratio [5]
1 | 0.125 | CCCCCCOC(=O)CCc1ccc(O)c(O)c1 [HEXYLHYDROCAFFEATE] | 0.99 | 0.96 | 0.96 | 3.49
2 | 0.175 | CCCCCCOC(=O)/C=C/c1ccc(O)c(O)c1 [HEXYLCAFFEATE] | 0.97 | 0.91 | 0.93 | 3.55
3 | 0.328 | CCCCCCOC(=O)/C=C/c1ccc(O)c(OC)c1 [HEXYLFERULATE] |  |  |  | 1.13
4 | 0.125 | CCCCCCNC(=O)CCc1ccc(O)c(O)c1 [HYDROCAFFEOYLHEXYLAMIDE] | 1 | 1.01 | 1.02 | 2.08
5 | 0.322 | CCCCCCNC(=O)/C=C/c1ccc(O)c(OC)c1 [FERULOYLHEXYLAMIDE] |  |  |  | 1.22
6 | 0.388 | CCCCCCNC(=O)CCc1ccc(O)c(OC)c1 [HYDROFERULOYLHEXYLAMIDE] |  |  |  | 0.68

The next lines start with the compound.

Row | SMILES | Redox potential [2] [V] | Ratio IC50 [1] | Ratio IC50 [3] | Ratio IC50 [4] | Ratio [5]
7 | O=C(O)CCc1ccc(O)c(O)c1 [DIHYDROCAFFEIC ACID] | 0.139 | 2.05 | 1.16 | 1.41 | 1.75
8 | CCCCCCNC(=O)/C=C/c1ccc(O)c(O)c1 [CAFFEOYLHEXYLAMIDE] | 0.162 | 1.11 | 1.04 | 1.05 | 2.41
9 | CCCCCCOC(=O)CCc1ccc(O)c(OC)c1 [HEXYLHYDROFERULATE] | 0.434 |  |  |  | 0.57
10 | COc1cc(CCC(=O)O)ccc1O [DIHYDROFERULIC ACID] | 0.41 |  |  |  | 0.22
11 | O=C(O)/C=C/c1ccc(O)c(O)c1 [CAFFEIC ACID] | 0.183 | 1.29 | 1.14 | 1.27 | 2.23
12 | COc1cc(/C=C/C(=O)O)ccc1O [FERULATE] | 0.35 |  |  |  | 0.79
